# Screening results deposited in PubChem by The Scripps Research Institute Molecular Screening Center.
# M4 antag – blocks acetylcholine activation of human M4 receptor | P08173 | CHO-hM4 cells, ACh EC80, Fluo-8 calcium fluorescence | inhibition, % at 3 µM | actives 0.73% (n = 360,000) | AID 624125;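 active = inhibition above its plate's cutoff, the mean inhibition of sample wells plus 3 SD, cut at about 27% in these data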
# M4 ag – agonists of human muscarinic M4 receptor (CHRM4). P08173. activation, % at 3 µM. actives 0.14% (n = 360,000). CHO-K1 hM4/Gqi5, Fluo-8 calcium fluorescence; vehicle 0%, full acetylcholine response 100%;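 active = activation above the run mean over all test wells plus 3 SD, cut at about 32% in these data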;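 note: peak over basal fluorescence ratio per well then scaled between controls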
# M5 PAM – positive allosteric modulators of human muscarinic M5 receptor. AID 624038. actives 0.3% (n = 360,000). CHO-K1 hM5, Fluo-8 calcium, ACh EC20 PAM; 0% = ACh EC20, 100% = ACh EC100. P08912. activation, % at 3 µM;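 active = activation above the run cutoff, the mean activation of all test compounds plus 3 SD, cut at about 18% in these data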
# Target sequence (P08912 whole entry, looked up): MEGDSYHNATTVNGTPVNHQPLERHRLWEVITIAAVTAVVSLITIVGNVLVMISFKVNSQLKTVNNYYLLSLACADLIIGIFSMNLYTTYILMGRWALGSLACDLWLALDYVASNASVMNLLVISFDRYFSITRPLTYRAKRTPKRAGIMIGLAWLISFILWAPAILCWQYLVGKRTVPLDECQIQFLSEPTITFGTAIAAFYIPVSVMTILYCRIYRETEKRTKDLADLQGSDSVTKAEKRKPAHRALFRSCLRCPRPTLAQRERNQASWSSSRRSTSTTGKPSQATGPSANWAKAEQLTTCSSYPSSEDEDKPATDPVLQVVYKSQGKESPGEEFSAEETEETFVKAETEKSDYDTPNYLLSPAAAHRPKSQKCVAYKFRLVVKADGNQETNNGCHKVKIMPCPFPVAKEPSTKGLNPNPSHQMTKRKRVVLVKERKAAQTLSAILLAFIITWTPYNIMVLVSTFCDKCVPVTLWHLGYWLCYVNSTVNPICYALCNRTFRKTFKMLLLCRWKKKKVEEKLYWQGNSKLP
#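 Measured by: Fluo-8 calcium fluorescence; material: human M5 receptor in CHO-K1 cells; schedule: Post-acetylcholine fluorescence recording 140 s; benchmarks: low control EC20 acetylcholine (0%), high control EC100 acetylcholine (100%); read-out: Max/basal fluorescence ratio as % of EC20–EC100 ACh window; compound: single dose, 3 µM nominal final test concentration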
# M5 ag – CHRM5 agonism in calcium assay; CHO-K1 hM5 cells, Fluo-8 calcium fluorescence; 0% DMSO wells, 100% maximal acetylcholine response; P08912; activation, % at 3 µM; actives 0.19% (n = 360,000); AID 624037;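 active = activation above the run's mean over test compounds plus 3 SD, cut at about 23% in these data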;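 note: signal is peak over basal fluorescence ratio across the kinetic read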
# CHRM5 antagonist – CHRM5 antagonism in calcium assay; P08912; CHO-hM5 cells, Fluo-8 calcium fluorescence, ACh EC80; actives 0.59% (n = 360,000); inhibition, % at 3 µM;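 active = inhibition above a per-plate cutoff, the mean of that plate's test compounds plus 3 SD, cut at about 27% in these data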
# M4 PAM – potentiates acetylcholine response at human M4 receptor | P08173 | CHO-K1 hM4/Gqi5, Fluo-8 calcium fluorescence, ACh EC20; 0% = ACh EC20, 100% = maximal ACh | activation, % at 3 µM | actives 0.4% (n = 360,000) | AID 624126;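 active = activation above its plate's cutoff, the mean activation of sample wells plus 3 SD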
# Hits are given with their value; n = inactive; ! = not confirmed by another sample. Most compounds without a hit are left out; they make up all but 1.9% or so of the library.
SMILES,M4 antag,M4 ag,M5 PAM,M5 ag,CHRM5 antagonist,M4 PAM
COc1ccc(N2CCN(C(=O)C3(S(=O)(=O)c4ccc(C)cc4)CC3)CC2)cc1,n,n,23.2,n,n,n
COc1cc(/C=C2\CC/C(=C\c3ccc(OCCO)c(OC)c3)C2=O)ccc1OCCO,n,n,n,55,n,n
Cc1[nH]c2ccccc2c1CC#N,n,n,n,n,n,n
COc1ccc(-n2ncc(C(C)NS(=O)(=O)c3cccs3)c2C)cc1 (stereo unspecified),n,n,n,n,n,n
CCN1C(=O)[C@H]2[C@@H](c3ccc(-c4ccccc4)cc3)N3CCCC[C@@]3(C(=O)OC)[C@H]2C1=O,n,n,n,n,n,24.2
COc1ccc(OC)c(-c2cc(C(=O)Nc3ccccc3C(N)=O)c3ccccc3n2)c1,30.8,n,n,n,n,n
O=C(/C(=C/c1ccc(Cl)cc1)c1nc2ccccc2[nH]1)c1ccccc1,38.2,n,n,n,n,n
C#CCOCCOCCOCCNc1nc(N2CCN(C(=O)CCCCCCCCCCNC(=O)[C@@H](CCC(=O)O)n3cc(CCCCCN)nn3)CC2)nc(N2CCN(C(=O)CCCCCCCCCCNC(=O)[C@H](CCCCN)n3cc(C[C@@H](C)CC)nn3)CC2)n1,n,33,n,n,n,n
O=C(Nc1c[nH]c(=O)[nH]c1=O)c1cccc([N+](=O)[O-])c1,n,n,21.7,n,n,n
Cc1ccc(C(=O)NC(=S)NNC(=O)c2ccccc2)cc1,n,87,n,40,n,n
CC(=O)Nc1ccc(NC2=C/C(=N/S(=O)(=O)c3cccs3)c3ccccc3C2=O)cc1,n,n,n,n,28,n
O=S(=O)(c1ccccc1)N1CCN(Cc2ccccc2)c2ccccc21,n,n,n,n,n,n
CC(=O)CC(=O)Nc1ccc(Nc2ccccc2)cc1,30,n,n,n,n,n
CCCNC(=O)c1ccc(N2CCC3(CC2)CC(c2cccc(Br)c2)=NO3)c([N+](=O)[O-])c1,33,n,n,n,n,n
CC(C)Cn1c(-c2ccc(F)cc2)n[nH]c1=S,n,n,n,n,n,n
CC1=CC2=C(C=O)C(=O)C(C)(O)C(O)C2=CO1 (stereo unspecified),n,n,n,n,n,n
CCCCn1c(N)c(N(CCOC)C(=O)CSc2nnc(-c3ccncc3)n2CCC)c(=O)[nH]c1=O,n,n,n,n,n,n
CCCCCNC(=O)c1[nH]c(C(F)(F)F)nc1-c1ccccc1,n,n,n,n,n,n
O=C1NC[C@@H](CCCCN2C[C@H](Cc3ccccc3)N(CC3CCCCC3)C(=O)C2=O)N(CCc2ccccc2)C1=O,n,n,n,n,n,n
COc1ccccc1C(=O)NCC(=O)NCc1cc(=O)n(C)c(=O)n1C,n,n,n,n,n,n
COC(=O)c1ccccc1NC(=O)c1onc(C)c1Cl,n,n,n,n,n,n
COc1ccc(S(=O)(=O)N2CCC(C(=O)Oc3cccc(C)c3)CC2)cc1OC,n,n,n,n,n,n
O=C(C[n+]1cc(-c2ccccc2)n2c1CCC2)c1cccs1,n,n,n,n,n,n
CC1CCC(NC(=O)C(NS(=O)(=O)c2ccc(Br)cc2)C(C)C)CC1 (stereo unspecified),n,n,n,n,n,n
FC(F)C(F)(F)c1cc(-c2ccc(Cl)cc2)n[nH]1,28.5,n,n,n,n,n
SMILES,M4 antag,M4 ag,M5 PAM,M5 ag,CHRM5 antagonist,M4 PAM
CNc1nc(NCc2cccc(OC)c2)c2sccc2n1,n,n,n,n,n,n
O=C(CCN1C(=O)S/C(=C/c2ccc(F)cc2)C1=O)Nc1ccc(O)c(C(=O)O)c1,n,n,n,n,n,n
Cc1cc(C)cc(C(O)c2ncc(-c3ccccc3C)[nH]2)c1 (stereo unspecified),n,n,n,n,n,n
NCCCNc1ccc([N+](=O)[O-])cc1C(F)(F)F,n,n,n,n,n,n
COc1ccc(-c2sc3ccccc3c2-c2ccc(OCCN(C)C)cc2)cc1,36,n,n,n,n,n
CCOC(=O)N1CCN(c2ccnc3cc(Cl)ccc23)CC1,77,n,n,n,n,n
NS(=O)(=O)c1ccc(NC(=O)/C=C/c2cn(-c3ccccc3)nc2-c2cccc(Cl)c2)cc1,n,n,n,n,n,n
